Measured values reported in ChEMBL document CHEMBL2417409 (Eur J Med Chem, 2013).

Key:
[1] = target: Sucrase-isomaltase, intestinal (Rattus norvegicus) (UniProt P23739); test: Inhibition of rat intestine sucrase using sucrose as substrate at 10 mg/ml incubated for 10 mins prior to substrate addition measured after 40 mins by glucose oxidase colorimetric method
[2] = system: Radical scavenging activity; test: Antioxidant activity assessed as DPPH radical scavenging activity at 10 mg/ml after 15 mins by spectrophotometry; type: functional
How it was run: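 Sample (10 µL at 0.1, 1.0 or 10.0 mg/mL) mixed with 0.1 mM DPPH in methanol (150 µL), kept in the dark at room temperature on a shaker for 15 min. Percentage scavenging = [(A0 − A1)/A0] × 100, with A0 and A1 the absorbance without and with sample.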

[3] = system: Saccharomyces cerevisiae; test: Inhibition of yeast type 1 alpha-glucosidase using PNPG as substrate at 10 mg/ml incubated for 10 mins prior to substrate addition measured after 20 mins by spectrophotometry
[4] = target: T1, Sucrase-isomaltase, intestinal (Rattus norvegicus, UniProt P23739); test: Inhibition of rat intestine sucrase using sucrose as substrate incubated for 10 mins prior to substrate addition measured after 40 mins by glucose oxidase colorimetric method
T1 sequence (P23739 1-1013 limits assumed): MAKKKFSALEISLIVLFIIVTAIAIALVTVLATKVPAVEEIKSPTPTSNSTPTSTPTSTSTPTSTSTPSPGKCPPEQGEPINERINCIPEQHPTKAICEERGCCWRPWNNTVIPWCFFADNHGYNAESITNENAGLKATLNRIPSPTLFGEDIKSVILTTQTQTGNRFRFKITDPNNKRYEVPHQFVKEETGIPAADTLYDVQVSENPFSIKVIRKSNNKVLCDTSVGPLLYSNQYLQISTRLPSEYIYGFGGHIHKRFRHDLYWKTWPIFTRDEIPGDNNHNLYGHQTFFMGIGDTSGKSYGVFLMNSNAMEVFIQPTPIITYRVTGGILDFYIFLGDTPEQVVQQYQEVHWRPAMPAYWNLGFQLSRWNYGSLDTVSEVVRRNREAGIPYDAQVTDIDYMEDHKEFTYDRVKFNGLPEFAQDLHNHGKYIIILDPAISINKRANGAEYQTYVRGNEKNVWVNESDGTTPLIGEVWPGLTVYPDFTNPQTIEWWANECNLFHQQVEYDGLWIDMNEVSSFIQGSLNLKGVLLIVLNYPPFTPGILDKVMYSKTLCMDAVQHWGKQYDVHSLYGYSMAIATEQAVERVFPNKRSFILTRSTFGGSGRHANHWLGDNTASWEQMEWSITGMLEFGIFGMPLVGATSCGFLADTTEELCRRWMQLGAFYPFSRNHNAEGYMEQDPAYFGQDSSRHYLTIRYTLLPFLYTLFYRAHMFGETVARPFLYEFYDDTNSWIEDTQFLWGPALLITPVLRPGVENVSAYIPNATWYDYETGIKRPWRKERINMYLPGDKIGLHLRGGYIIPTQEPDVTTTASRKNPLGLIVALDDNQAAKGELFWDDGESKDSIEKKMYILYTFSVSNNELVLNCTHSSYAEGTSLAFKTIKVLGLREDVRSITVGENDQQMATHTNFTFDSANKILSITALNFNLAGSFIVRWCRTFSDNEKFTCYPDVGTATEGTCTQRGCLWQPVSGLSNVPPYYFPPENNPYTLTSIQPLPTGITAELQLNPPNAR
T1 sequence (P23739 1014-1841 limits assumed): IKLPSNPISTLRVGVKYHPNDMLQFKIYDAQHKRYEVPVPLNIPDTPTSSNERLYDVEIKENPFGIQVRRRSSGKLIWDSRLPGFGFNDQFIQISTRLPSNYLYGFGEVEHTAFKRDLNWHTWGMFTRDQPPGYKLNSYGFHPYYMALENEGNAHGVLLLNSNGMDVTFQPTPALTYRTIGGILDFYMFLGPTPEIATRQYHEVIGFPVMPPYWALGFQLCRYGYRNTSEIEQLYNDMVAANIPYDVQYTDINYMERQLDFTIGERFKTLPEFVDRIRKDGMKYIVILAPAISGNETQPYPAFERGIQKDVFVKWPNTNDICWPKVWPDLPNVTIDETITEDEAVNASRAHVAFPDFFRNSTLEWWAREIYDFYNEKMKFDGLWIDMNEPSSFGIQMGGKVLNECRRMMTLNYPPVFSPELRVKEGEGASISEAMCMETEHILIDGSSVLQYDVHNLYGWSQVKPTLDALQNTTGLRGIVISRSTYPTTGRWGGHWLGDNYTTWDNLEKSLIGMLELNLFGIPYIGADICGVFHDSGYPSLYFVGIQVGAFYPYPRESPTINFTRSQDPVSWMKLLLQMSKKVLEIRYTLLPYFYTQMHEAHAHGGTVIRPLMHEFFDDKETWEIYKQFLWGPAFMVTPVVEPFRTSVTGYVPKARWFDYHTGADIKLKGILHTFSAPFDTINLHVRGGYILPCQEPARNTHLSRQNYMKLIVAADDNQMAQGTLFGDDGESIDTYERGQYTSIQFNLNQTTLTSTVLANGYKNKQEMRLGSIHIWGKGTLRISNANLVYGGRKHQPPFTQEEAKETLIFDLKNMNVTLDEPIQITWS
How it was run: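 Crude enzyme from centrifuged (12,000 g, 30 min) intestinal supernatant containing both maltase and sucrase. Test compound (1 mg/mL stock, DMSO) preincubated with enzyme at 37 C for 10 min. Substrate in 0.1 M phosphate buffer pH 6.9 (maltose 0.58 mM or sucrose 20 mM) added, then 40 min at 37 C. Quenched at 80 C for 15 min. Released glucose measured by glucose oxidase kit.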

[5] = system: Radical scavenging activity; test: Antioxidant activity assessed as DPPH radical scavenging activity after 15 mins by spectrophotometry; type: functional
How it was run: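 Sample (10 µL at 0.1, 1.0 or 10.0 mg/mL) mixed with 0.1 mM DPPH in methanol (150 µL), kept in the dark at room temperature on a shaker for 15 min. Absorbance read at 517 nm. Percentage scavenging = [(A0 − A1)/A0] × 100, with A0 and A1 the absorbance without and with sample.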

[6] = system: Maltase-glucoamylase, intestinal (Rattus norvegicus); test: Inhibition of rat intestine maltase using maltose as substrate at 10 mg/ml incubated for 10 mins prior to substrate addition measured after 40 mins by glucose oxidase colorimetric method
[7] = Inhibition of yeast type 1 alpha-glucosidase using PNPG as substrate incubated for 10 mins prior to substrate addition measured after 20 mins by spectrophotometry; design: species or system Saccharomyces cerevisiae
[8] = target: T1, Sucrase-isomaltase, intestinal; test: Non-competitive inhibition of rat intestine sucrase using sucrose as substrate by Lineweaver-Burk plot analysis
How it was run: (§1)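 Same maltase/sucrase reactions, with activity held at 0.45 (maltase) and 0.09 (sucrase) U/mg protein. Inhibitor 0 to 20.4 mM against substrate 1.0 to 20.0 mM. Vmax and Km obtained from Lineweaver–Burk intercepts and slopes. Ki (EI) from a secondary plot of slope versus inhibitor concentration; Ki′ (ESI) from a secondary plot of intercept versus inhibitor concentration.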

[9] = target: T1, Sucrase-isomaltase, intestinal; test: Competitive inhibition of rat intestine sucrase using sucrose as substrate by Lineweaver-Burk plot analysis; how it was run: as §1

Sequence of Sucrase-isomaltase, intestinal (Rattus norvegicus) (P23739 1-1013 limits assumed): as the sequence (P23739 1-1013 limits assumed) above
Sequence of Sucrase-isomaltase, intestinal (Rattus norvegicus) (P23739 1014-1841 limits assumed): as the sequence (P23739 1014-1841 limits assumed) above

Structure (SMILES)	inhibition [1] [%]	inhibition [2] [%]	inhibition [3] [%]	IC50 [4] [µM]	further results
COc1ccccc1/C=C/C(=O)O[C@H]1C[C@@H](O)[C@H](O)[C@@H](O)[C@H]1O	< 30	–	–	–	–
COc1cc(/C=C/C(=O)O[C@H]2C[C@@H](O)[C@H](O)[C@@H](O)[C@H]2O)ccc1O	–	< 50	< 30	171	–
COc1ccc(/C=C/C(=O)O[C@@H]2C[C@@H](O)[C@H](O)[C@@H](O)[C@H]2O)cc1OC	< 30	–	–	–	–
COc1ccc(O)c(C(C)(C)C)c1.COc1ccc(O)cc1C(C)(C)C [BUTYLATED HYDROXYANISOLE]	–	–	–	–	IC50 [5]: 0.1 µM
COc1ccc(/C=C/C(=O)O[C@@H]2C[C@@H](O)[C@H](O)[C@@H](O)[C@H]2O)cc1	< 30	< 50	< 30	–	inhibition [6]: < 30%
O=C(O)/C=C/c1ccc(O)c(O)c1 [CAFFEIC ACID]	–	–	< 30	87.4	IC50 [5]: 150 µM
COc1cccc(/C=C/C(=O)O[C@@H]2C[C@@H](O)[C@H](O)[C@@H](O)[C@H]2O)c1	< 30	–	–	–	–
C[C@H]1O[C@H](O[C@H]2[C@H](O)[C@@H](O)[C@@H](O[C@H]3[C@H](O)[C@@H](O)C(O)O[C@@H]3CO)O[C@@H]2CO)[C@H](O)[C@@H](O)[C@@H]1N[C@H]1C=C(CO)[C@@H](O)[C@H](O)[C@H]1O (stereo partly drawn) [ACARBOSE]	–	–	–	–	IC50 [7]: 404 µM
COc1cc(/C=C/C(=O)O[C@@H]2C[C@@H](O)[C@H](O)[C@@H](O)[C@H]2O)cc(OC)c1OC	< 30	< 50	< 30	–	inhibition [6]: < 30%
COc1ccc(/C=C/C(=O)O[C@@H]2C[C@@H](O)[C@H](O)[C@@H](O)[C@H]2O)cc1O	–	< 50	< 30	53	–
COc1ccc(/C=C/C(=O)O[C@H]2C[C@@H](O)[C@H](O)[C@@H](O)[C@H]2O)cc1O	–	< 50	< 30	805	–
COc1ccc(/C=C/C(=O)O[C@H]2C[C@@H](O)[C@H](O)[C@@H](O)[C@H]2O)cc1OC	< 30	–	–	–	–
COc1cc(/C=C/C(=O)O[C@@H]2C[C@@H](O)[C@H](O)[C@@H](O)[C@H]2O)ccc1O	–	< 50	< 30	67.2	–
O=C(/C=C/c1ccc(O)c(O)c1)O[C@H]1C[C@@H](O)[C@H](O)[C@@H](O)[C@H]1O	–	< 50	< 30	954	–
COc1ccccc1/C=C/C(=O)O[C@@H]1C[C@@H](O)[C@H](O)[C@@H](O)[C@H]1O	< 30	–	–	–	–
COc1ccc(/C=C/C(=O)O[C@H]2C[C@@H](O)[C@H](O)[C@@H](O)[C@H]2O)cc1	< 30	< 50	< 30	–	inhibition [6]: < 30%
COc1cccc(/C=C/C(=O)O[C@H]2C[C@@H](O)[C@H](O)[C@@H](O)[C@H]2O)c1	< 30	–	–	–	–
O=C(/C=C/c1ccc(O)c(O)c1)O[C@@H]1C[C@@H](O)[C@H](O)[C@@H](O)[C@H]1O	–	–	< 30	43.6	IC50 [5]: 110 µM; Ki [8]: 47.5 µM; Ki [9]: 22.4 µM
